Source: ChEMBL document CHEMBL3865797, “Design, synthesis and biological evaluation of berberine-benzimidazole hybrids as new type of potentially DNA-targeting antimicrobial agents” (Eur J Med Chem, 2016)

system: Candida albicans; test: Antifungal activity against Candida albicans ATCC 76615 measured after 24 hrs by two-fold serial dilution method; type: functional; conditions: ATCC 76615, 24 h
Method in brief: (§1)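 MIC by two-fold serial broth microdilution in 96-well plates, following NCCLS recommendations. Chloromycin, norfloxacin and fluconazole serve as reference drugs. The MIC is read as the lowest concentration that inhibits growth, in µg/mL.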

SMILES | MIC80 [µg/mL]
CCCCCCCCCCCCCCCCCCn1c(COc2c(OC)ccc3cc4[n+](cc23)CCc2cc3c(cc2-4)OCO3)nc2ccccc21.[Cl-] | 512
CCCCCCCCn1c(COc2c(OC)ccc3cc4[n+](cc23)CCc2cc3c(cc2-4)OCO3)nc2ccccc21.[Cl-] | 16
COc1ccc2cc3[n+](cc2c1OCc1nc2ccc(F)cc2[nH]1)CCc1cc2c(cc1-3)OCO2.[Cl-] | 512

system: Pseudomonas aeruginosa; test: Antibacterial activity against Pseudomonas aeruginosa measured after 24 hrs by two-fold serial dilution method; type: functional; conditions: not given; method in brief: as §1

SMILES | MIC [µg/mL]
CCCCCCCCCCCCCCCCCCn1c(COc2c(OC)ccc3cc4[n+](cc23)CCc2cc3c(cc2-4)OCO3)nc2ccccc21.[Cl-] | 512
CCCCCCCCn1c(COc2c(OC)ccc3cc4[n+](cc23)CCc2cc3c(cc2-4)OCO3)nc2ccccc21.[Cl-] | 8
COc1ccc2cc3[n+](cc2c1OCc1nc2ccc(F)cc2[nH]1)CCc1cc2c(cc1-3)OCO2.[Cl-] | 256

system: Proteus vulgaris; test: Antibacterial activity against Bacillus proteus ATCC 13315 measured after 24 hrs by two-fold serial dilution method; type: functional; conditions: ATCC 13315, 24 h; method in brief: as §1

SMILES | MIC [µg/mL]
CCCCCCCCCCCCCCCCCCn1c(COc2c(OC)ccc3cc4[n+](cc23)CCc2cc3c(cc2-4)OCO3)nc2ccccc21.[Cl-] | 64
CCCCCCCCn1c(COc2c(OC)ccc3cc4[n+](cc23)CCc2cc3c(cc2-4)OCO3)nc2ccccc21.[Cl-] | 512
COc1ccc2cc3[n+](cc2c1OCc1nc2ccc(F)cc2[nH]1)CCc1cc2c(cc1-3)OCO2.[Cl-] | 16

system: not listed separately; test: Antifungal activity against Saccharomyces cerevisiae measured after 24 hrs by two-fold serial dilution method; type: functional; conditions: not given; method in brief: as §1

SMILES | MIC80 [µg/mL]
CCCCCCCCCCCCCCCCCCn1c(COc2c(OC)ccc3cc4[n+](cc23)CCc2cc3c(cc2-4)OCO3)nc2ccccc21.[Cl-] | 512
CCCCCCCCn1c(COc2c(OC)ccc3cc4[n+](cc23)CCc2cc3c(cc2-4)OCO3)nc2ccccc21.[Cl-] | 512
COc1ccc2cc3[n+](cc2c1OCc1nc2ccc(F)cc2[nH]1)CCc1cc2c(cc1-3)OCO2.[Cl-] | 256

system: not listed separately; test: Antifungal activity against Candida utilis measured after 24 hrs by two-fold serial dilution method; type: functional; conditions: Cyberlindnera jadinii; method in brief: as §1

SMILES | MIC80 [µg/mL]
CCCCCCCCCCCCCCCCCCn1c(COc2c(OC)ccc3cc4[n+](cc23)CCc2cc3c(cc2-4)OCO3)nc2ccccc21.[Cl-] | 128
CCCCCCCCn1c(COc2c(OC)ccc3cc4[n+](cc23)CCc2cc3c(cc2-4)OCO3)nc2ccccc21.[Cl-] | 32
COc1ccc2cc3[n+](cc2c1OCc1nc2ccc(F)cc2[nH]1)CCc1cc2c(cc1-3)OCO2.[Cl-] | 64

system: Escherichia coli; test: Antibacterial activity against Escherichia coli JM109 measured after 24 hrs by two-fold serial dilution method; type: functional; conditions: JM109, 24 h; method in brief: as §1

SMILES | MIC [µg/mL]
CCCCCCCCCCCCCCCCCCn1c(COc2c(OC)ccc3cc4[n+](cc23)CCc2cc3c(cc2-4)OCO3)nc2ccccc21.[Cl-] | 512
CCCCCCCCn1c(COc2c(OC)ccc3cc4[n+](cc23)CCc2cc3c(cc2-4)OCO3)nc2ccccc21.[Cl-] | 512
COc1ccc2cc3[n+](cc2c1OCc1nc2ccc(F)cc2[nH]1)CCc1cc2c(cc1-3)OCO2.[Cl-] | 32

system: Salmonella typhi; test: Antibacterial activity against Salmonella typhi measured after 24 hrs by two-fold serial dilution method; type: functional, Salmonella enterica subsp. enterica serovar Typhi; conditions: Salmonella enterica
Method in brief: (§2)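 Two-fold serial dilution in 96-well microtest plates following NCCLS guidance (micro broth dilution). Chloromycin and norfloxacin serve as positive controls. MIC is reported in µg/mL.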

SMILES | MIC [µg/mL]
CCCCCCCCCCCCCCCCCCn1c(COc2c(OC)ccc3cc4[n+](cc23)CCc2cc3c(cc2-4)OCO3)nc2ccccc21.[Cl-] | 256
CCCCCCCCn1c(COc2c(OC)ccc3cc4[n+](cc23)CCc2cc3c(cc2-4)OCO3)nc2ccccc21.[Cl-] | 32
COc1ccc2cc3[n+](cc2c1OCc1nc2ccc(F)cc2[nH]1)CCc1cc2c(cc1-3)OCO2.[Cl-] | 16

system: Staphylococcus aureus; test: Antibacterial activity against Staphylococcus aureus ATCC 25923 measured after 24 hrs by two-fold serial dilution method; type: functional; conditions: ATCC 25923, 24 h; method in brief: as §1

SMILES | MIC [µg/mL]
CCCCCCCCCCCCCCCCCCn1c(COc2c(OC)ccc3cc4[n+](cc23)CCc2cc3c(cc2-4)OCO3)nc2ccccc21.[Cl-] | 512
CCCCCCCCn1c(COc2c(OC)ccc3cc4[n+](cc23)CCc2cc3c(cc2-4)OCO3)nc2ccccc21.[Cl-] | 8
COc1ccc2cc3[n+](cc2c1OCc1nc2ccc(F)cc2[nH]1)CCc1cc2c(cc1-3)OCO2.[Cl-] | 8

system: Staphylococcus aureus; test: Antibacterial activity against methicillin-resistant Staphylococcus aureus N315 measured after 24 hrs by two-fold serial dilution method; type: functional; conditions: N315, 24 h; method in brief: as §2

SMILES | MIC [µg/mL]
CCCCCCCCCCCCCCCCCCn1c(COc2c(OC)ccc3cc4[n+](cc23)CCc2cc3c(cc2-4)OCO3)nc2ccccc21.[Cl-] | 512
CCCCCCCCn1c(COc2c(OC)ccc3cc4[n+](cc23)CCc2cc3c(cc2-4)OCO3)nc2ccccc21.[Cl-] | 64
COc1ccc2cc3[n+](cc2c1OCc1nc2ccc(F)cc2[nH]1)CCc1cc2c(cc1-3)OCO2.[Cl-] | 512

system: Micrococcus luteus; test: Antibacterial activity against Micrococcus luteus ATCC 4698 measured after 24 hrs by two-fold serial dilution method; type: functional; conditions: NCTC 2665, 24 h; method in brief: as §1

SMILES | MIC [µg/mL]
CCCCCCCCCCCCCCCCCCn1c(COc2c(OC)ccc3cc4[n+](cc23)CCc2cc3c(cc2-4)OCO3)nc2ccccc21.[Cl-] | 512
CCCCCCCCn1c(COc2c(OC)ccc3cc4[n+](cc23)CCc2cc3c(cc2-4)OCO3)nc2ccccc21.[Cl-] | 64
COc1ccc2cc3[n+](cc2c1OCc1nc2ccc(F)cc2[nH]1)CCc1cc2c(cc1-3)OCO2.[Cl-] | 16

system: Bacillus subtilis; test: Antibacterial activity against Bacillus subtilis measured after 24 hrs by two-fold serial dilution method; type: functional; conditions: not given; method in brief: as §1

SMILES | MIC [µg/mL]
CCCCCCCCCCCCCCCCCCn1c(COc2c(OC)ccc3cc4[n+](cc23)CCc2cc3c(cc2-4)OCO3)nc2ccccc21.[Cl-] | 512
CCCCCCCCn1c(COc2c(OC)ccc3cc4[n+](cc23)CCc2cc3c(cc2-4)OCO3)nc2ccccc21.[Cl-] | 8
COc1ccc2cc3[n+](cc2c1OCc1nc2ccc(F)cc2[nH]1)CCc1cc2c(cc1-3)OCO2.[Cl-] | 256

system: Aspergillus flavus; test: Antifungal activity against Aspergillus flavus measured after 24 hrs by two-fold serial dilution method; type: functional; conditions: not given; method in brief: as §1

SMILES | MIC80 [µg/mL]
CCCCCCCCCCCCCCCCCCn1c(COc2c(OC)ccc3cc4[n+](cc23)CCc2cc3c(cc2-4)OCO3)nc2ccccc21.[Cl-] | 512
CCCCCCCCn1c(COc2c(OC)ccc3cc4[n+](cc23)CCc2cc3c(cc2-4)OCO3)nc2ccccc21.[Cl-] | 256
COc1ccc2cc3[n+](cc2c1OCc1nc2ccc(F)cc2[nH]1)CCc1cc2c(cc1-3)OCO2.[Cl-] | 32
